{"source": "ChEMBL document CHEMBL1138602", "about": "“Discovery of sodium 6-[(5-chloro-2-{[(4-chloro-2-fluorophenyl)methyl]oxy}phenyl)methyl]-2-pyridinecarboxylate (GSK269984A) an EP(1) receptor antagonist for the treatment of inflammatory pain” (Bioorg Med Chem Lett, 2009)", "key": {"[1]": {"assay": "Drug level in Landrace pig blood at 0.5 mg/kg/hr administered by infusion for 1 hrs", "assay_type": "ADME, organism-based, Sus scrofa", "details": "intravenous, read-out: Drug uptake", "procedure,_shortened": "(§1)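 Landrace pig given a 1 h infusion; blood and brain concentrations measured in a single animal.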"}, "[2]": {"assay": "Oral bioavailability in cynomolgus monkey at 3 mg/kg", "assay_type": "ADME, organism-based, Macaca fascicularis", "details": "in vivo"}, "[3]": {"assay": "Drug level in brain of complete Freund's adjuvant-induced rat inflammatory pain model at 3 mg/kg, po administered after 23 hrs of adjuvant challenge measured after 1 hr", "assay_type": "ADME, organism-based", "design": "dose 3 mg/kg, route oral", "details": "read-out: Drug uptake", "procedure,_shortened": "(§2)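 CFA rat study: oral doses of 1, 3 or 10 mg/kg given 23 h after intraplantar adjuvant, samples 1 h post-dose. Blood values are the mean from seven animals. Brain values are the mean from three animals.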"}, "[4]": {"assay": "Volume of distribution at steady state in cynomolgus monkey at 1 mg/kg administered by intravenous infusion for 1 hr", "assay_type": "ADME, organism-based, Macaca fascicularis", "design": "dose 1 mg/kg, route intravenous", "details": "in vivo, read-out: Vdss"}, "[5]": {"assay": "Drug level in blood of complete Freund's adjuvant induced rat inflammatory pain model at 10 mg/kg, bid measured after 1 hr on day 5", "assay_type": "ADME, organism-based", "design": "dose 10 mg/kg", "details": "read-out: Drug uptake", "procedure,_shortened": "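Satellite group dosed at 10 mg/kg b.i.d. for 5 days; blood sampled 1 h post-dose on day 1 and on day 5.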"}, "[6]": {"assay": "Ratio of drug level in brain to blood in complete Freund's adjuvant-induced rat inflammatory pain model at 3 mg/kg, po administered after 23 hrs of adjuvant challenge measured after 1 hr", "assay_type": "ADME, organism-based", "design": "dose 3 mg/kg, route oral", "details": "brain and blood", "procedure,_shortened": "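Rat CFA inflammatory pain model: oral dosing at 1, 3 or 10 mg/kg 23 h after intraplantar adjuvant; blood and brain sampled 1 h post-dose from the same animal; Br:Bl ratio is the mean from three animals.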"}, "[7]": {"assay": "Drug level in rat brain at 0.5 mg/kg/hr administered by infusion for 1 hrs", "assay_type": "ADME, organism-based", "details": "intravenous, read-out: Drug uptake", "procedure,_shortened": "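Rat given a 1 h infusion; blood and brain concentrations measured.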"}, "[8]": {"assay": "Solubility in FeSSIF after 0.5 hrs", "assay_type": "physicochemical", "procedure,_shortened": "(§3)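 Solubility determined in water, FaSSIF and FeSSIF, all read at the 0.5 h time point.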"}, "[9]": {"assay": "Ratio of drug level in brain to blood of Landrace pig at 0.5 mg/kg/hr administered by infusion for 1 hrs", "details": "brain and blood, intravenous"}, "[10]": {"assay": "Volume of distribution at steady state in Beagle dog at 1 mg/kg administered by intravenous infusion for 1 hr", "assay_type": "ADME, organism-based, Canis lupus familiaris", "design": "dose 1 mg/kg, route intravenous", "details": "in vivo, read-out: Vdss"}, "[11]": {"assay": "Half life in cynomolgus monkey at 1 mg/kg administered by intravenous infusion for 1 hr", "assay_type": "ADME, organism-based, Macaca fascicularis", "design": "dose 1 mg/kg, route intravenous", "details": "in vivo", "procedure,_shortened": "(§4)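 Intravenous administration as a 1 h infusion of a 1 mg/kg dose. Rats were male Sprague-Dawley; dogs were beagle; monkeys were cynomolgus. Blood clearance, Vss and half-life determined.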"}, "[12]": {"assay": "Drug level in Landrace pig brain at 0.5 mg/kg/hr administered by infusion for 1 hrs", "assay_type": "ADME, organism-based, Sus scrofa", "details": "intravenous, read-out: Drug uptake", "procedure,_shortened": "as §1"}, "[13]": {"assay": "Drug level in blood of complete Freund's adjuvant-induced rat inflammatory pain model at 1 mg/kg, po administered after 23 hrs of adjuvant challenge measured after 1 hr", "assay_type": "ADME, organism-based", "design": "dose 1 mg/kg, route oral", "details": "read-out: Drug uptake", "procedure,_shortened": "as §2"}, "[14]": {"assay": "Drug level in brain of complete Freund's adjuvant-induced rat inflammatory pain model at 1 mg/kg, po administered after 23 hrs of adjuvant challenge measured after 1 hr", "assay_type": "ADME, organism-based", "design": "dose 1 mg/kg, route oral", "details": "read-out: Drug uptake", "procedure,_shortened": "as §2"}, "[15]": {"assay": "Volume of distribution at steady state in Sprague-Dawley rat at 1 mg/kg administered by intravenous infusion for 1 hr", "assay_type": "ADME, organism-based", "design": "dose 1 mg/kg, route intravenous", "details": "in vivo, read-out: Vdss"}, "Rattus norvegicus": {"system": "Rattus norvegicus", "assay": "Antianalgesic activity against complete Freund's adjuvant-induced rat inflammatory pain in rat assessed as reversal of hypersensitivity at 10 mg/kg, po bid for 5 days measured on day 5 after 1 hr", "assay_type": "functional, organism-based", "design": "dose 10 mg/kg"}, "[16]": {"molecular_target": "Prostaglandin G/H synthase 1 (Homo sapiens, UniProt P23219)", "sequence (P23219 whole entry)": "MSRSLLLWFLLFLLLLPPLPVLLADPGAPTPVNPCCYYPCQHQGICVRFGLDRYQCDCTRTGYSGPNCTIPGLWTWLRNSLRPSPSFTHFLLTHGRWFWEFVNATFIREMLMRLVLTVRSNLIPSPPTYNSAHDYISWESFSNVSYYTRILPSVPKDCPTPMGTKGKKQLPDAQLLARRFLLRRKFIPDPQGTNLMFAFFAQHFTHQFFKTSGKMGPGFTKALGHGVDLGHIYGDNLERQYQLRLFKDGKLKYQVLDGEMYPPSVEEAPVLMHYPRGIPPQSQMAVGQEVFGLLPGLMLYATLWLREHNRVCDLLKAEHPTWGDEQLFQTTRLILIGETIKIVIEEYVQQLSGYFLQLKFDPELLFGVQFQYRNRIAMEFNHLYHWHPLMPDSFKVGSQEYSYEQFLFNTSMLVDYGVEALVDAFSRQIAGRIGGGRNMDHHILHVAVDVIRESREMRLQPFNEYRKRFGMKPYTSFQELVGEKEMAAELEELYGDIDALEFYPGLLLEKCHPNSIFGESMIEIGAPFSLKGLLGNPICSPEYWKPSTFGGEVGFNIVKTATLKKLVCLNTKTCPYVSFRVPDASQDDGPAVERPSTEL", "assay": "Inhibition of COX1"}, "[17]": {"assay": "Solubility in FaSSIF after 0.5 hrs", "assay_type": "physicochemical", "procedure,_shortened": "as §3"}, "[18]": {"molecular_target": "T1, Prostaglandin E2 receptor EP1 subtype (Homo sapiens, UniProt P34995)", "T1 sequence (P34995 whole entry)": "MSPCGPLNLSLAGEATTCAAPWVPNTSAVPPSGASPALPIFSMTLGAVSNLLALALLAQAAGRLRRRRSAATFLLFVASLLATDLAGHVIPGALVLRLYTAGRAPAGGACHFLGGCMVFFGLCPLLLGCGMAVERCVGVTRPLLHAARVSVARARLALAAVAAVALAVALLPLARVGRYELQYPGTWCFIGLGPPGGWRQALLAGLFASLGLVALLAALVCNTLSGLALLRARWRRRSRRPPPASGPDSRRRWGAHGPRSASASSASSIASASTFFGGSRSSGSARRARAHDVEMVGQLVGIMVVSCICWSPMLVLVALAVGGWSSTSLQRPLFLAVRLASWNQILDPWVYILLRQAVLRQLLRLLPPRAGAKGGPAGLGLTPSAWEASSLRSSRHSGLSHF", "assay": "Displacement of [3H]PGE2 from human EP1 receptor expressed in CHO cells", "assay_type": "cell-based", "procedure,_shortened": "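Radioligand binding with [3H]-PGE2 in CHO cells overexpressing human EP1 receptor. Values are the mean of at least three experiments with standard deviations.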"}, "[19]": {"molecular_target": "T1, Prostaglandin E2 receptor EP1 subtype", "assay": "Antagonist activity at human recombinant EP1 receptor expressed in CHO cells assessed as inhibition of PGE2-mediated intracellular calcium mobilization by FLIPR method", "assay_type": "functional, cell-based", "procedure,_shortened": "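CHO cells recombinantly overexpressing human EP1 receptor; antagonism measured as block of PGE2-mediated intracellular Ca2+ mobilization. Values are the mean of at least three experiments with standard deviations.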"}, "[20]": {"assay": "Ratio of drug level in brain to blood of rat at 0.5 mg/kg/hr administered by infusion for 1 hrs", "details": "brain and blood, intravenous"}, "[21]": {"assay": "Clearance in cynomolgus monkey blood at 1 mg/kg administered by intravenous infusion for 1 hr", "assay_type": "ADME, organism-based, Macaca fascicularis", "design": "dose 1 mg/kg, route intravenous", "procedure,_shortened": "as §4"}, "[22]": {"assay": "Drug level in blood of complete Freund's adjuvant-induced rat inflammatory pain model at 3 mg/kg, po administered after 23 hrs of adjuvant challenge measured after 1 hr", "assay_type": "ADME, organism-based", "design": "dose 3 mg/kg, route oral", "details": "read-out: Drug uptake", "procedure,_shortened": "as §2"}, "Hepatocyte": {"system": "Hepatocyte", "assay": "Intrinsic clearance in rat hepatocytes measured per gram of live", "assay_type": "ADME, cell-based, Liver", "procedure,_shortened": "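Intrinsic clearance in hepatocytes expressed as mL/min/g liver. Cell densities were 0.15–0.2 × 10^6 cells/mL or 0.54–0.7 × 10^6 cells/mL.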"}, "[23]": {"assay": "Clearance in Sprague-Dawley rat blood at 1 mg/kg administered by intravenous infusion for 1 hr", "assay_type": "ADME, organism-based", "design": "dose 1 mg/kg, route intravenous", "procedure,_shortened": "as §4"}, "Cytochrome P450 3A4": {"molecular_target": "Cytochrome P450 3A4 (Homo sapiens, UniProt P08684)", "sequence (P08684 whole entry)": "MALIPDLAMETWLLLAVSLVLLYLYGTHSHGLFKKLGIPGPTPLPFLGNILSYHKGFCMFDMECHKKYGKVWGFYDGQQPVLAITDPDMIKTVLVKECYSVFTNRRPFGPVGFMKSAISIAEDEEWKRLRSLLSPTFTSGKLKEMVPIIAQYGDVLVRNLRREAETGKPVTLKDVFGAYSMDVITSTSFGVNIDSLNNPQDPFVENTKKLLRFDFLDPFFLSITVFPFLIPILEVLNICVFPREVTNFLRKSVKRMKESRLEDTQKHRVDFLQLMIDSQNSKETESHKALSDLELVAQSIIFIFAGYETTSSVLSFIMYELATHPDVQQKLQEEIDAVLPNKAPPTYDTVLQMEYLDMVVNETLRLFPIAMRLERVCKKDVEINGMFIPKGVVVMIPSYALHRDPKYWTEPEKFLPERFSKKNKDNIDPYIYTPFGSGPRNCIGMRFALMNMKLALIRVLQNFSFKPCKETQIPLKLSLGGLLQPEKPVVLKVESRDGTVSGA", "assay": "Inhibition of human CYP3A4", "assay_type": "ADME", "procedure,_shortened": "(§5)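 Inhibition of metabolism of fluorometric substrates (Cypex protocol); IC50 values are the mean of three experiments ± standard deviation.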"}, "[24]": {"assay": "Oral bioavailability in Sprague-Dawley rat at 3 mg/kg", "assay_type": "ADME, organism-based", "details": "in vivo", "procedure,_shortened": "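Single oral dose of 3 mg/kg in 1% (w/v) methylcellulose vehicle. Rats were male Sprague-Dawley; dogs were beagle. Bioavailability (Fpo) determined.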"}, "[25]": {"assay": "Half life in Sprague-Dawley rat at 1 mg/kg administered by intravenous infusion for 1 hr", "assay_type": "ADME, organism-based", "design": "dose 1 mg/kg, route intravenous", "details": "in vivo", "procedure,_shortened": "as §4"}, "[26]": {"assay": "Drug level in mouse blood at 0.5 mg/kg/hr administered by infusion for 12 hrs", "assay_type": "ADME, organism-based", "details": "intravenous, read-out: Drug uptake", "procedure,_shortened": "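Steady-state 12 h infusion at 5 mL/kg/h to reach a target dose of 0.5 mg/kg/h; blood and brain concentrations measured. Data are the mean from three animals.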"}, "[27]": {"molecular_target": "T1, Prostaglandin E2 receptor EP1 subtype", "assay": "Antagonist activity at human recombinant EP1 receptor expressed in CHO cells assessed as luciferase activity by Schild assay", "assay_type": "functional, cell-based", "details": "read-out: pA2 (converted)"}, "[28]": {"assay": "Clearance in Beagle dog blood at 1 mg/kg administered by intravenous infusion for 1 hr", "assay_type": "ADME, organism-based, Canis lupus familiaris", "design": "dose 1 mg/kg, route intravenous", "procedure,_shortened": "as §4"}, "Cytochrome P450 2C19": {"molecular_target": "Cytochrome P450 2C19 (Homo sapiens, UniProt P33261)", "sequence (P33261 whole entry)": "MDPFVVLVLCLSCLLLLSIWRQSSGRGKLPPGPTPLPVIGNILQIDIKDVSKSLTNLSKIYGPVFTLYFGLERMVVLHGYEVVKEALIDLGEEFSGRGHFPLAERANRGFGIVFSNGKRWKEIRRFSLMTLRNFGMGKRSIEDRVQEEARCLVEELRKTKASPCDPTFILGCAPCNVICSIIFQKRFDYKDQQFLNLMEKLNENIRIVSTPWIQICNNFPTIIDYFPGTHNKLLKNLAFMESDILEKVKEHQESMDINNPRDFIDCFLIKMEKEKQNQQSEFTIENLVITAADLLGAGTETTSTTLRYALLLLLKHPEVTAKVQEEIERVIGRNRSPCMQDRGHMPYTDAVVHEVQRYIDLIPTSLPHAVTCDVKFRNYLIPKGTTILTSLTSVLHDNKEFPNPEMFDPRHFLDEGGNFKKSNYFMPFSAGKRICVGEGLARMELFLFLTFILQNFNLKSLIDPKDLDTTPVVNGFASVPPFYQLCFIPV", "assay": "Inhibition of human CYP2C19", "assay_type": "ADME", "procedure,_shortened": "as §5"}}, "note": "Calls of active or inactive are those of the source. The calls are words filed in the database; no cut-off is given here."}
{"molecule": "O=C([O-])c1cccc(Cc2cc(Cl)ccc2OCc2ccc(Cl)cc2F)n1.[Na+]", "values": [{"measurement": "concentration at 1 h", "setting": "[1]", "value": 2300, "unit": "nM"}, {"measurement": "bioavailability", "setting": "[2]", "value": 7, "unit": "%"}, {"measurement": "concentration at 1 h", "setting": "[3]", "value": 175, "unit": "nM"}, {"measurement": "Vd", "setting": "[4]", "value": 0.6, "unit": "L/kg"}, {"measurement": "concentration at 1 h", "setting": "[5]", "value": 2610, "unit": "nM"}, {"measurement": "Kp at 1 h", "setting": "[6]", "value": 0.37}, {"measurement": "concentration at 1 h", "setting": "[7]", "value": 374, "unit": "nM"}, {"measurement": "solubility at 0.5 h", "setting": "[8]", "value": 358, "unit": "µg/mL"}, {"measurement": "Kp at 1 h", "setting": "[9]", "value": 0.27}, {"measurement": "Vd", "setting": "[10]", "value": 0.6, "unit": "L/kg"}, {"measurement": "half-life", "setting": "[11]", "value": 0.6, "unit": "h"}, {"measurement": "concentration at 1 h", "setting": "[12]", "value": 627, "unit": "nM"}, {"measurement": "concentration at 1 h", "setting": "[13]", "value": 144, "unit": "nM"}, {"measurement": "concentration at 1 h", "setting": "[14]", "value": 60, "unit": "nM"}, {"measurement": "Vd", "setting": "[15]", "value": 2.1, "unit": "L/kg"}, {"measurement": "Activity", "setting": "Rattus norvegicus", "value": "Active"}, {"measurement": "IC50", "setting": "[16]", "value": "> 31.6", "unit": "µM"}, {"measurement": "solubility at 0.5 h", "setting": "[17]", "value": 60, "unit": "µg/mL"}, {"measurement": "IC50", "setting": "[18]", "value": 0.0126, "unit": "µM"}, {"measurement": "Ki", "setting": "[19]", "value": 0.00794, "unit": "µM"}, {"measurement": "Kp at 1 h", "setting": "[20]", "value": 0.21}, {"measurement": "clearance", "setting": "[21]", "value": 41, "unit": "mL/min/kg"}, {"measurement": "concentration at 1 h", "setting": "[22]", "value": 415, "unit": "nM"}, {"measurement": "clearance", "setting": "Hepatocyte", "value": 2.1, "unit": "mL/min/g"}, {"measurement": "clearance", "setting": "[23]", "value": 19, "unit": "mL/min/kg"}, {"measurement": "IC50", "setting": "Cytochrome P450 3A4", "value": "≥ 100", "unit": "µM"}, {"measurement": "bioavailability", "setting": "[24]", "value": 94, "unit": "%"}, {"measurement": "half-life", "setting": "[25]", "value": 2.3, "unit": "h"}, {"measurement": "concentration at 12 h", "setting": "[26]", "value": 199, "unit": "nM"}, {"measurement": "Kb", "setting": "[27]", "value": 0.00794, "unit": "µM"}, {"measurement": "clearance", "setting": "[28]", "value": 18, "unit": "mL/min/kg"}, {"measurement": "IC50", "setting": "Cytochrome P450 2C19", "value": 85, "unit": "µM"}]}
